Calls of active or inactive are those of the source. The rule behind the calls is not given here.
How the values were obtained:
[1] = molecular target: T1, N-formyl peptide receptor 2 (Homo sapiens, UniProt P25090); assay: Agonist activity at human FPR2 expressed in HEK 293 cells co-expressing Galpha15 measured every 1.5 sec for 80 sec by Fluo-4 NW staining based scanning fluorometric method; format: cell-based, HEK293
T1 sequence (P25090 whole entry): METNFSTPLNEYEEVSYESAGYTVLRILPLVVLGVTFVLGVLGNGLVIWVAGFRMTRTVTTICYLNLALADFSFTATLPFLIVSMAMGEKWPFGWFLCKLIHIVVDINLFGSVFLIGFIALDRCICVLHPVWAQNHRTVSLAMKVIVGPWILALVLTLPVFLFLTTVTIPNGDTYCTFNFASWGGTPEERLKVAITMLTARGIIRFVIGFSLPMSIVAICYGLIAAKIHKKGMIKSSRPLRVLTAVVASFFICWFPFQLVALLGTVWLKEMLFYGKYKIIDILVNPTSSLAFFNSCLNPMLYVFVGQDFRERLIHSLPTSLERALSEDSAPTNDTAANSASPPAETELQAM
Outline: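 HEK293 cells were transiently co-transfected with FPR plus Gα15 (Lipofectamine 2000), then reseeded after 24 h on poly-D-lysine plates and grown one more day. Cells were loaded with Fluo-4 NW for 45 min at 37°C. Compound was added and fluorescence (ex 485/em 525 nm) read for 80 s at 1.5 s intervals. Response = maximal peak minus basal.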

[2] = In vivo […] in mouse assessed as reduction in LPS-induced neutrophil infiltration in BALF cells at 1 mg/kg, po relative to control; format: functional
Outline: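 Mice were given LPS and dosed orally at 1 mg/kg. Neutrophils in BALF were counted, and percent inhibition was calculated.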

fMet-Leu-Phe receptor [3] = molecular target: T2, fMet-Leu-Phe receptor (Homo sapiens, UniProt P21462); assay: Agonist activity at human FPR1 expressed in CHO cells assessed as reduction cAMP accumulation incubated for 1 hr by TR-FRET assay; format: functional, cell-based
T2 sequence (P21462 whole entry): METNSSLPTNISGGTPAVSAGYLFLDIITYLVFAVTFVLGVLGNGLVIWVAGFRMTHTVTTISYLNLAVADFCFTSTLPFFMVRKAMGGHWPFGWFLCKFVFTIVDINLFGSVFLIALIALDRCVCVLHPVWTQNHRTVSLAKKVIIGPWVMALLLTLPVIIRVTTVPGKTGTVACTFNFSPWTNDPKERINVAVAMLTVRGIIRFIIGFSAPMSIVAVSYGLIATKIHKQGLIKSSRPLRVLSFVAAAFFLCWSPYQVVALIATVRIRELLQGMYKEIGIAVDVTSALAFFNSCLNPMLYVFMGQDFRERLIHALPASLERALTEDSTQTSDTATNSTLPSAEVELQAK
Outline: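 CHO cells overexpressing the receptor were used, 2,000 hFPR2 or 4,000 hFPR1 cells/well. Cells were incubated 30 min at room temperature with compound (1.7 nM-100 µM, 1% DMSO), IBMX 200 µM and forskolin (5 µM for FPR2, 10 µM for FPR1) in DPBS/0.1% BSA. cAMP was read by HTRF after 1 h lysis against a standard curve. Data were fitted to a 4-parameter logistic, average of ≥2 occasions.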

fMet-Leu-Phe receptor [4] = molecular target: T3, fMet-Leu-Phe receptor (Mus musculus, UniProt P33766); assay: Agonist activity at mouse FPR1 expressed in CHO cells assessed as reduction cAMP accumulation incubated for 1 hr by TR-FRET assay; format: functional, cell-based
T3 sequence (P33766 whole entry): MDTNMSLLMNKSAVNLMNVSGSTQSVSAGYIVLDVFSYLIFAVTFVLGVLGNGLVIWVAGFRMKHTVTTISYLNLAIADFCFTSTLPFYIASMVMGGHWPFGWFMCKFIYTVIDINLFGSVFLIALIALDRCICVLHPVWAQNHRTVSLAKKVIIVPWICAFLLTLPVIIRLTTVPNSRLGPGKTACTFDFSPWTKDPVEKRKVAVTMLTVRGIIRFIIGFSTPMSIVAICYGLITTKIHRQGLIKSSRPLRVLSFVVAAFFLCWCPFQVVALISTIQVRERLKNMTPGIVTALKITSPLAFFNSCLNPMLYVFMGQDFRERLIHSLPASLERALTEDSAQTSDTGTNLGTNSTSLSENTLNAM

CHO [5] = assay: Selectivity ratio of agonist activity at human FPR1 expressed in CHO cells to agonist activity at human FPR2 expressed in CHO cells; format: cell-based
Outline: (§1)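 Ratio of FPR1 to FPR2 EC50 from the CHO-cell forskolin/IBMX cAMP HTRF assay, 30 min at room temperature, 4-parameter logistic fit.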

CHO [6] = assay: Selectivity ratio of agonist activity at mouse FPR1 expressed in CHO cells to agonist activity at mouse FPR2 expressed in CHO cells; format: cell-based; outline: as §1
Mus musculus = assay: Cardioprotective activity in C57BL/6 mouse model of LAD coronary artery ligation-induced myocardial infarction assessed as reduction in heart weight at 0.3 mg/kg, po and measured after 28 days; format: functional, organism-based; conditions: time 28.0 day
Outline: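 Male C57BL/6 mice (10-12 weeks) underwent permanent LAD ligation under ketamine/xylazine, with shams having an untightened suture. Compound (0.3 mg/kg/d) or vehicle was given by oral gavage once daily (5 mL/kg) from post-MI day 4 for 24 days. Endpoints were taken at 28 days post-MI; scar length was quantified from LV cross sections.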

[7] = Total clearance in Crl:CD1(ICR) mouse at 0.5 mg/kg, iv by LC-MS/MS analysis; format: ADME, organism-based; conditions: in vivo
Outline: (§2)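 Male animals received intravenous solution in DMSO/PEG400/saline (5/47.5/47.5). EDTA plasma was extracted with methanol/acetonitrile (1:1) plus internal standard and quantified by LC-MS/MS. AUC0-inf was calculated by the trapezoidal rule with terminal-phase kel extrapolation.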

[8] = Total clearance in cynomolgus monkey at 1 mg/kg, iv by LC-MS/MS analysis; format: ADME, organism-based, Macaca fascicularis; conditions: in vivo; outline: as §2
[9] = Cmax in BALB/cCrSlc mouse at 1 mg/kg, po by LC-MS/MS analysis; format: ADME, organism-based; design: route oral, dose 1 mg/kg; conditions: in vivo
Outline: (§3)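 Male animals dosed orally with a suspension in 0.5% MC. Blood was taken into EDTA 2K capillaries and plasma was stored frozen. Plasma was mixed with methanol/acetonitrile (1:1) plus internal standard, centrifuged, and drug was measured by LC-MS/MS. AUC0-inf was obtained by the trapezoidal rule, extrapolated with kel from the terminal phase. t1/2 = ln2/kel.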

[10] = Cmax in Beagle dog at 1 mg/kg, po by LC-MS/MS analysis; format: ADME, organism-based, Canis lupus familiaris; design: route oral, dose 1 mg/kg; conditions: in vivo; outline: as §3
[11] = Half life in BALB/cCrSlc mouse at 1 mg/kg, po by LC-MS/MS analysis; format: ADME, organism-based; conditions: in vivo; outline: as §3
[12] = Half life in cynomolgus monkey at 3 mg/kg, po by LC-MS/MS analysis; format: ADME, organism-based, Macaca fascicularis; conditions: in vivo; outline: as §3
[13] = AUC (0 to infinity) in Crl:CD(SD) rat at 1 mg/kg, po by LC-MS/MS analysis; format: ADME, organism-based; design: time infinity, route oral, dose 1 mg/kg; conditions: in vivo; outline: as §3
[14] = Oral bioavailability in Crl:CD(SD) rat at 1 mg/kg by LC-MS/MS analysis; format: ADME, organism-based; conditions: in vivo
Outline: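 Oral bioavailability = (AUC0-inf,po/dose po)/(AUC0-inf,iv/dose iv) × 100. Oral dosing used a 0.5% MC suspension. IV dosing used a DMSO/PEG400/saline (5/47.5/47.5) solution, with CD1(ICR) mice for the iv arm. Plasma drug levels were measured by LC-MS/MS after methanol/acetonitrile extraction with internal standard.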

COc1cc(F)c([C@@H]2CNC(=O)[C@H]2NC(=O)Nc2ccccc2)c(F)c1 [BMS-986235]
EC50 [1]: 0.41 nM
inhibition in vivo at 1 mg/kg [2]: 88%
EC50 (fMet-Leu-Phe receptor [3]): 400 nM
EC50 (fMet-Leu-Phe receptor [4]): 500 nM
Ratio EC50 (CHO [5]): 80
Ratio EC50 (CHO [6]): 1000
Activity (Mus musculus): Active
clearance [7]: 90 mL/min/kg
clearance [8]: 12 mL/min/kg
Cmax [9]: 160 nM
Cmax [10]: 820 nM
half-life [11]: 0.68 h
half-life [12]: 5 h
AUC(0-inf) [13]: 0.64 µM·h
bioavailability [14]: 67%

From ChEMBL document CHEMBL4725241, “Discovery of BMS-986235/LAR-1219: A Potent Formyl Peptide Receptor 2 (FPR2) Selective Agonist for the Prevention of Heart Failure” (J Med Chem, 2020)
